One data set concerns pancreatic cancer. The note with it: plus nivolumab; pancreatic cancer (N = 31); MSI-Stable; cited from earlier work.
Data set [1] concerns patients with selected advanced solid tumors. Type of data set: in vivo, human. The settings on record: Phase 1b. Put shortly:
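Adults (≥18 y) with histologically or cytologically confirmed selected advanced solid tumours. Oral test compound started at 200 mg QD, with planned escalation to 400 mg QD, plus anti-PD-1 antibody 2 mg/kg IV every 3 weeks. DLT incidence defined the MTD (DLT criteria in supplement). AEs and lab abnormalities were graded by CTCAE v4.03 in all patients given ≥1 dose and summarized descriptively.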

Data set [2] relates to patients with PDA, PD-1/PD-L1 IR advanced solid tumors or prOVCA. Kind of data set: Phase 2, ARRY-382 300 mg QD plus pembrolizumab 200 mg IV Q3W: adverse events. Type of data set: in vivo, human. The note with it: all patients. The method, boiled down:
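Open-label study at 12 US centres with three cohorts: pancreatic ductal adenocarcinoma after ≥1 prior systemic line; tumours progressing on anti-PD-1/PD-L1; ovarian, peritoneal or fallopian cancer progressing ≤6 months after ≥4 platinum cycles. Oral test compound 300 mg QD plus anti-PD-1 antibody 200 mg IV every 3 weeks. AEs, SAEs and labs graded by CTCAE v4.03 in all dosed patients; descriptive summary.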

The subject of data set [3] is advanced/metastatic PDA or colorectal cancer. The settings on record: plus durvalumab; cited from earlier work.
The test system of data set [4] is HNSCC, relapsed/refractory glioblastoma. The note with it: plus spartalizumab; cited from earlier work.

The values that follow come from publication PMC9359741 (Clinical Cancer Research, 2022).

In the case of “cabiralizumab: a CSF-1R–targeting antibody”, the “Patients with a PR” value in the data set with pancreatic cancer was 3 patients.
Turning to “pembrolizumab: humanized monoclonal antibody that blocks the interaction between PD-1 and its ligands PD-L1 and PD-L2 [reference compound]”, in data set [1] (Total, N = 19), the “Pembrolizumab-related AEs: All AEs” value is on record as 12 (63.2%) n (%). In data set [1] (all patients), the “Pembrolizumab-related increased AST” value worked out at 36.8% and the Pembrolizumab-related increased lipase worked out at 26.3%. Also, the “AEs considered to be related to pembrolizumab” value in data set [2] is recorded as 36 (63.2%) n (%).
For the molecule `FC(F)(F)c1ccc(CNc2ccc(Cc3c[nH]c4ncc(Cl)cc34)cn2)cn1` [pexidartinib], the “Patients with stable disease” value in data set [3] is on record as 4 patients.
For the molecule `CNC(=O)c1cc(Oc2ccc3nc(N[C@@H]4CCCC[C@H]4O)sc3c2)ccn1` [BLZ945], in data set [4], the “Patients with a PR” value was 2 patients.
